Test results reported in ChEMBL document CHEMBL1129477, “Structure-activity relationships of the quinolone antibacterials against mycobacteria: effect of structural changes at N-1 and C-7” (J Med Chem, 1996).
Values after ≈ are worked out from the molar mass of the structure shown.

Tests used:
Assay type in all cases: functional
Escherichia coli = assay: Anti-bacterial activity was tested against Gram-negative EC-1 bacterium
In short: (§1)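 Standard microtitration MIC determination (µg/mL) against four representative Gram-negative and Gram-positive bacterial strains.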

[1] = system: Mycolicibacterium fortuitum; assay: Anti-bacterial activity tested against Mycobacterium fortuitum (ATCG 6841)
[2] = system: Mycolicibacterium smegmatis; assay: Anti-bacterial activity tested against Mycobacterium smegmatis (ATCG 19420)
Pseudomonas aeruginosa = assay: Anti-bacterial activity tested against Gram-negative PA-7 bacterium; in short: as §1
Staphylococcus aureus = assay: Anti-bacterial activity was tested against Gram-positive SA-13 bacterium; in short: as §1
Streptococcus pyogenes = assay: Anti-bacterial activity tested against Gram-positive SP1-1 bacterium; in short: as §1

MIC (Escherichia coli) [µg/mL] | MIC [1] [µg/mL] | MIC [2] [µg/mL] | MIC (Pseudomonas aeruginosa) [µg/mL] | MIC (Staphylococcus aureus) [µg/mL] | MIC (Streptococcus pyogenes) [µg/mL] | Compound
0.05 (≈ 0.139 µM) | 0.06 (≈ 0.167 µM) | 0.13 (≈ 0.362 µM) | 0.8 (≈ 2.23 µM) | 0.4 (≈ 1.11 µM) | > 3.1 | CC1CN(c2cc3c(cc2F)c(=O)c(C(=O)O)cn3C2CC2)CC(C)N1 (configuration not stated)
0.1 (≈ 0.268 µM) | 0.25 (≈ 0.669 µM) | 0.25 (≈ 0.669 µM) | 1.6 (≈ 4.28 µM) | 0.2 (≈ 0.536 µM) | 0.8 (≈ 2.14 µM) | CC(C)N1CCN(c2cc3c(cc2F)c(=O)c(C(=O)O)cn3C2CC2)CC1
0.2 (≈ 0.516 µM) | 1 (≈ 2.58 µM) | 0.25 (≈ 0.645 µM) | 1.6 (≈ 4.13 µM) | 0.4 (≈ 1.03 µM) | 1.6 (≈ 4.13 µM) | CC(C)CN1CCN(c2cc3c(cc2F)c(=O)c(C(=O)O)cn3C2CC2)CC1
0.4 (≈ 1.11 µM) | 0.25 (≈ 0.696 µM) | 1 (≈ 2.78 µM) | 1.6 (≈ 4.45 µM) | 3.1 (≈ 8.63 µM) | > 3.1 | CC1CN(c2cc3c(cc2F)c(=O)c(C(=O)O)cn3C2CCC2)CCN1 (configuration not stated)
0.05 (≈ 0.139 µM) | 0.06 (≈ 0.167 µM) | 0.13 (≈ 0.362 µM) | 0.8 (≈ 2.23 µM) | 0.2 (≈ 0.556 µM) | 0.8 (≈ 2.23 µM) | CCN1CCN(c2cc3c(cc2F)c(=O)c(C(=O)O)cn3C2CC2)CC1 [ENROFLOXACIN]
3.1 (≈ 8.92 µM) | 2 (≈ 5.76 µM) | 8 (≈ 23 µM) | > 3.1 | 1.6 (≈ 4.61 µM) | 0.4 (≈ 1.15 µM) | CCn1cc(C(=O)O)c(=O)c2cc(F)c(N3CCC(CNC)C3)cc21 (configuration not stated)
0.2 (≈ 0.556 µM) | 0.25 (≈ 0.696 µM) | 0.5 (≈ 1.39 µM) | 0.8 (≈ 2.23 µM) | 0.2 (≈ 0.556 µM) | 0.1 (≈ 0.278 µM) | CNCC1CCN(c2cc3c(cc2F)c(=O)c(C(=O)O)cn3C2CC2)C1 (configuration not stated)
0.4 (≈ 1.07 µM) | 0.13 (≈ 0.346 µM) | 0.25 (≈ 0.666 µM) | 1.6 (≈ 4.26 µM) | 0.2 (≈ 0.533 µM) | 0.2 (≈ 0.533 µM) | CNCC1CCN(c2cc3c(cc2F)c(=O)c(C(=O)O)cn3C(C)(C)C)C1 (configuration not stated)
0.05 (≈ 0.145 µM) | 0.06 (≈ 0.174 µM) | 0.25 (≈ 0.724 µM) | 0.2 (≈ 0.579 µM) | 0.8 (≈ 2.32 µM) | 0.8 (≈ 2.32 µM) | CC1CN(c2cc3c(cc2F)c(=O)c(C(=O)O)cn3C2CC2)CCN1 (configuration not stated)
0.2 (≈ 0.6 µM) | 1 (≈ 3 µM) | 2 (≈ 6 µM) | > 3.1 | 3.1 (≈ 9.3 µM) | > 3.1 | CCn1cc(C(=O)O)c(=O)c2cc(F)c(N3CCNC(C)C3)cc21 (configuration not stated)

Further lines, the compound ahead of its results:

Compound | MIC (Escherichia coli) [µg/mL] | MIC [1] [µg/mL] | MIC [2] [µg/mL] | MIC (Pseudomonas aeruginosa) [µg/mL] | MIC (Staphylococcus aureus) [µg/mL] | MIC (Streptococcus pyogenes) [µg/mL]
CCNCC1CCN(c2cc3c(cc2F)c(=O)c(C(=O)O)cn3-c2ccc(F)cc2F)C1 (configuration not stated) | 0.4 (≈ 0.898 µM) | 0.5 (≈ 1.12 µM) | 0.5 (≈ 1.12 µM) | 1.6 (≈ 3.59 µM) | 0.2 (≈ 0.449 µM) | 0.1 (≈ 0.224 µM)
CCn1cc(C(=O)O)c(=O)c2cc(F)c(N3CC(C)NC(C)C3)cc21 (configuration not stated) | 0.4 (≈ 1.15 µM) | 0.13 (≈ 0.374 µM) | 1 (≈ 2.88 µM) | 3.1 (≈ 8.92 µM) | 0.8 (≈ 2.3 µM) | > 3.1
O=C(O)c1cn(C2CCC2)c2cc(N3CCNCC3)c(F)cc2c1=O | 0.4 (≈ 1.16 µM) | 0.5 (≈ 1.45 µM) | 2 (≈ 5.79 µM) | 1.6 (≈ 4.63 µM) | 3.1 (≈ 8.98 µM) | > 3.1
CC(C)N1CCN(c2cc3c(cc2F)c(=O)c(C(=O)O)cn3-c2ccc(F)cc2F)CC1 | 0.8 (≈ 1.8 µM) | 0.5 (≈ 1.12 µM) | 1 (≈ 2.24 µM) | 3.1 (≈ 6.96 µM) | 0.4 (≈ 0.898 µM) | 3.1 (≈ 6.96 µM)
CCN1CCN(c2cc3c(cc2F)c(=O)c(C(=O)O)cn3CC)CC1 | 0.1 (≈ 0.288 µM) | 0.25 (≈ 0.72 µM) | 0.5 (≈ 1.44 µM) | 1.6 (≈ 4.61 µM) | 0.2 (≈ 0.576 µM) | 3.1 (≈ 8.92 µM)
CC(C)(C)n1cc(C(=O)O)c(=O)c2cc(F)c(N3CCNCC3)cc21 | 0.2 (≈ 0.576 µM) | < 0.03 | 0.13 (≈ 0.374 µM) | 0.4 (≈ 1.15 µM) | 0.8 (≈ 2.3 µM) | 1.6 (≈ 4.61 µM)
CC(C)n1cc(C(=O)O)c(=O)c2cc(F)c(N3CCNCC3)cc21 | 0.8 (≈ 2.4 µM) | 1 (≈ 3 µM) | 4 (≈ 12 µM) | 1.6 (≈ 4.8 µM) | > 3.1 | > 3.1
C[C@@H]1CN(c2c(F)c(N)c3c(=O)c(C(=O)O)cn(C4CC4)c3c2F)C[C@H](C)N1 [SPARFLOXACIN] | 0.025 (≈ 0.0637 µM) | 0.06 (≈ 0.153 µM) | 0.13 (≈ 0.331 µM) | 0.8 (≈ 2.04 µM) | 0.05 (≈ 0.127 µM) | 0.1 (≈ 0.255 µM)
CC1(CN)CCN(c2cc3c(cc2F)c(=O)c(C(=O)O)cn3C2CC2)C1 (configuration not stated) | 0.4 (≈ 1.11 µM) | < 0.03 | 0.06 (≈ 0.167 µM) | 0.4 (≈ 1.11 µM) | 0.1 (≈ 0.278 µM) | 0.05 (≈ 0.139 µM)
CCN1CCN(c2cc3c(cc2F)c(=O)c(C(=O)O)cn3C(C)C)CC1 | 1.6 (≈ 4.43 µM) | 1 (≈ 2.77 µM) | 4 (≈ 11.1 µM) | > 3.1 | 3.1 (≈ 8.58 µM) | > 3.1
CCC1CN(c2cc3c(cc2F)c(=O)c(C(=O)O)cn3-c2ccc(F)cc2F)CCN1 (configuration not stated) | 0.4 (≈ 0.927 µM) | 0.25 (≈ 0.579 µM) | 1 (≈ 2.32 µM) | 3.1 (≈ 7.19 µM) | 0.4 (≈ 0.927 µM) | 0.8 (≈ 1.85 µM)
CC1CN(c2cc3c(cc2F)c(=O)c(C(=O)O)cn3-c2ccc(F)cc2F)CC(C)N1 (configuration not stated) | 0.4 (≈ 0.927 µM) | 0.25 (≈ 0.579 µM) | 0.5 (≈ 1.16 µM) | 0.8 (≈ 1.85 µM) | 0.4 (≈ 0.927 µM) | 0.8 (≈ 1.85 µM)
